FC, Activity and IC99 data for 1 compound are collected here from ChEMBL document CHEMBL1629542, “Epigallocatechin gallate inactivates clinical isolates of herpes simplex virus” (Antimicrob Agents Chemother, 2008).

In test [1] the test system is Human alphaherpesvirus 1. Briefly: Antiviral activity against Human herpesvirus 1 F1 infected in African green monkey CV1 cells assessed as log reduction in viral titer at 100 uM. The test is classed as functional, CV-1.
Test [2] deals with Human alphaherpesvirus 2. Briefly: Antiviral activity against Human herpesvirus 2 isolate P11 infected in African green monkey CV1 cells assessed as log reduction in viral titer at 100 uM within 20 mins. The test is classed as functional, CV-1. A digest of the protocol: (§1)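 HSV-2 clinical isolates from clarified CV-1 supernatants were held with 100 μM EGCG for timed intervals, from 10 min onward. Surviving virus was titrated on CV-1 cells by 10-fold dilution and 5-day CPE scoring, with TCID50 by Reed-Muench. Values are mean ± SD, three experiments.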

Test [3] deals with Human alphaherpesvirus 1. Kind of test: Antiviral activity against Human herpesvirus 1 isolate P25 infected in African green monkey vero cells assessed as reduction in viral titer at 100 uM. In kind it is functional, organism-based. The gist of the method:
(§2)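 Laboratory HSV-1 F1 or patient-swab HSV-1 isolates were prepared as clarified Vero supernatants. They were incubated 1 h with a range of EGCG concentrations in RPMI 1640/1% FCS at pH 7.4. Titres were determined on Vero cells by 5-day CPE endpoint (Reed-Muench). IC99 was read graphically as 99% titre drop from untreated; mean ± SD, three experiments.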

Test [4] has as its system Human alphaherpesvirus 1. Kind of test: Antiviral activity against Human herpesvirus 1 F1 assessed as decrease in labeled gB envelope glycoprotein at 100 uM after 2 hrs by electron microscopy. In kind it is functional, organism-based. A digest of the protocol:
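Purified HSV-1 F1 virions were treated with 100 μM EGCG for 2 h, fixed in glutaraldehyde/paraformaldehyde and LR White-embedded without osmium. Nickel-grid sections were blocked with BSA and goat serum, then labelled overnight with anti-gB or anti-gD monoclonal (1:15) and 15 nm colloidal gold. Labelled versus unlabelled particles were counted in 10 fields of 100 particles; mean ± SD.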

The test system of test [5] is Human alphaherpesvirus 2. Briefly: Antiviral activity against Human herpesvirus 2 isolate P47 infected in African green monkey CV1 cells assessed as log reduction in viral titer at 12.5 uM. The test is classed as functional, CV-1. The gist of the method:
(§3)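 HSV-2 (clinical swab isolates or strain 333) was grown in CV-1 cells and used as clarified supernatant. Virus was exposed to graded EGCG for 1 h in RPMI 1640 with 1% FCS, pH 7.4. Tenfold dilutions were titrated on CV-1 cells, three wells each, 5 days at 37°C, scoring CPE. TCID50 was calculated by Reed-Muench. IC99 was read graphically as 99% titer drop from the zero-concentration titer. Mean of three experiments.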

In test [6] the test system is Human alphaherpesvirus 1. Briefly: Antiviral activity against Human herpesvirus 1 isolate P56 infected in African green monkey vero cells assessed as reduction in viral titer. The test is classed as functional, organism-based. The settings on record: Human alphaherpesvirus 1, isolate P56, Vero. The gist of the method:
as §2

Test [7] concerns Human alphaherpesvirus 1. Kind of test: Binding affinity to Envelope glycoprotein B in Human herpesvirus 1 F1 assessed as macromolecular complex formation by SDS-PAGE. The gist of the method: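 Purified HSV-1 gB or gD (500 to 700 μg/ml) was incubated with EGCG (250 μg/ml; 545 μM) in 0.1 M potassium phosphate, pH 7.0, at 35°C for 24 h. Products were denatured at 50°C for 15 min in sample buffer and run on 6.5% SDS-PAGE. Bands were stained with Coomassie blue to detect higher-molecular-weight complexes.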

In test [8] the test system is Human alphaherpesvirus 1. Kind of test: Antiviral activity against Human herpesvirus 1 isolate P32 infected in African green monkey vero cells assessed as log reduction in viral titer at 50 uM. In kind it is functional. The gist of the method:
as §2

The subject of test [9] is Human alphaherpesvirus 1. Briefly: Antiviral activity against Human herpesvirus 1 isolate P42 infected in African green monkey vero cells assessed as reduction in viral titer at 100 uM. In kind it is functional, organism-based. The gist of the method: as §2
For test [10], the system named is Human alphaherpesvirus 2. Kind of test: Antiviral activity against Human herpesvirus 2 isolate P47 infected in African green monkey CV1 cells assessed as log reduction in viral titer at 100 uM within 10 mins. The test is classed as functional, CV-1. A digest of the protocol: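 Time course: clarified CV-1 supernatant of HSV-2 (clinical isolates or strain 333) was exposed to 100 μM EGCG for increasing times. It was then titrated by tenfold dilution on CV-1 cells, three wells per dilution, for 5 days at 37°C with CPE read-out. Reed-Muench TCID50 was compared with the untreated titer. Mean of three separate experiments.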

Test [11] concerns Human alphaherpesvirus 2. Briefly: Antiviral activity against Human herpesvirus 2 isolate P12 infected in African green monkey CV1 cells assessed as log reduction in viral titer at 100 uM within 20 mins. The test is classed as functional, CV-1. The gist of the method: as §1
Test [12] has as its system Human alphaherpesvirus 2. Kind of test: Antiviral activity against Human herpesvirus 2 isolate P11 infected in African green monkey CV1 cells assessed as log reduction in viral titer at 12.5 uM. The test is classed as functional, CV-1. A digest of the protocol: (§4)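 HSV-2 patient-swab isolates were grown as clarified CV-1 supernatants and incubated 1 h with a range of EGCG concentrations (RPMI 1640/1% FCS, pH 7.4). They were titrated on CV-1 cells from 10-fold dilutions by 5-day CPE at 37°C, with Reed-Muench TCID50. IC99 was derived graphically as 99% reduction from zero-drug titre; mean ± SD, three experiments.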

The subject of test [13] is Human alphaherpesvirus 1. Briefly: Antiviral activity against Human herpesvirus 1 isolate P15 infected in African green monkey vero cells assessed as log reduction in viral titer at 100 uM after 30 mins. The test is classed as functional. The gist of the method:
(§5)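 In the time course, HSV-1 clinical isolates (clarified Vero supernatants) were exposed to 100 μM EGCG for varying times up to 60 min. Residual infectivity was then titrated on Vero cells by 5-day CPE endpoint with Reed-Muench calculation. Mean ± SD of three separate experiments.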

The test system of test [14] is Human alphaherpesvirus 1. Kind of test: Antiviral activity against Human herpesvirus 1 isolate P15 infected in African green monkey vero cells assessed as reduction in viral titer. The test is classed as functional, organism-based. The settings on record: Human alphaherpesvirus 1, isolate P15, Vero. A digest of the protocol: as §2
For test [15], the system named is Human alphaherpesvirus 1. Kind of test: Antiviral activity against Human herpesvirus 1 isolate P56 infected in African green monkey vero cells assessed as log reduction in viral titer at 100 uM after 30 mins. In kind it is functional. The gist of the method:
as §5

Test [16] has as its system Human alphaherpesvirus 2. Briefly: Antiviral activity against Human herpesvirus 2 isolate P47 infected in African green monkey CV1 cells. The test is classed as functional, organism-based. The settings on record: Human alphaherpesvirus 2, isolate P47, CV-1. The gist of the method:
as §3

The test system of test [17] is Human alphaherpesvirus 1. Briefly: Antiviral activity against Human herpesvirus 1 isolate P25 infected in African green monkey vero cells assessed as log reduction in viral titer at 50 uM. The test is classed as functional. The gist of the method:
as §2

Test [18] deals with Human alphaherpesvirus 2. Kind of test: Antiviral activity against Human herpesvirus 2 isolate P2 infected in African green monkey CV1 cells assessed as log reduction viral titer at 12.5 ug/ml. The test is classed as functional, CV-1. A digest of the protocol:
as §3

The subject of test [19] is Human alphaherpesvirus 1. Kind of test: Antiviral activity against Human herpesvirus 1 isolate P15 infected in African green monkey vero cells assessed as log reduction in viral titer at 50 uM. The test is classed as functional. The gist of the method: as §2
The test system of test [20] is Human alphaherpesvirus 2. Kind of test: Antiviral activity against Human herpesvirus 2 isolate P11 infected in African green monkey CV1 cells assessed as log reduction viral titer at 50 uM. In kind it is functional, CV-1. The gist of the method: as §4
Test [21] deals with Human alphaherpesvirus 1. Kind of test: Antiviral activity against Human herpesvirus 1 isolate P38 infected in African green monkey vero cells assessed as reduction in viral titer. The settings on record: Human alphaherpesvirus 1, isolate P38, Vero. In kind it is functional, organism-based. A digest of the protocol: as §2
Test [22] has as its system Human alphaherpesvirus 2. Kind of test: Antiviral activity against Human herpesvirus 2 isolate P22 infected in African green monkey CV1 cells assessed as log reduction in viral titer at 12.5 uM. The test is classed as functional, CV-1. A digest of the protocol: as §3
In test [23] the test system is Human alphaherpesvirus 2. Briefly: Antiviral activity against Human herpesvirus 2 strain 333 infected in African green monkey CV1 cells assessed as log reduction in viral titer at 100 uM. The test is classed as functional, CV-1. A digest of the protocol:
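Lab strain HSV-2 333 was grown and titrated either in CV-1 cells or in Vero cells. Virus was incubated with 100 μM EGCG for 60 min, then titrated as tenfold dilutions for 5 days at 37°C with CPE scoring. Reed-Muench TCID50 of treated versus control virus gave the titer decrease. Mean of three experiments.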

The test system of test [24] is Human alphaherpesvirus 1. Briefly: Antiviral activity against Human herpesvirus 1 isolate P38 infected in African green monkey vero cells assessed as reduction in viral titer at 100 uM. In kind it is functional, organism-based. The gist of the method: as §2

Active and inactive are the calls of the source. The rule behind the calls is not given here.

Broadly, the IC99 is the concentration needed for an effect of 99%. `O=C(O[C@@H]1Cc2c(O)cc(O)cc2O[C@@H]1c1cc(O)c(O)c(O)c1)c1cc(O)c(O)c(O)c1` [EPIGALOCATECHIN GALLATE]: the FC is 3.5 in the test on Human alphaherpesvirus 1 [1]; 3 in the test with Human alphaherpesvirus 2 [2]; “>=2” in the test on Human alphaherpesvirus 2 [5]; 2 in the test on Human alphaherpesvirus 1 [8]; 2 with Human alphaherpesvirus 2 [10]; 3 with Human alphaherpesvirus 2 [11]. Further, the FC entry in the test on Human alphaherpesvirus 2 [12] is “>=2”; with Human alphaherpesvirus 1 [13] it was 2; in the test on Human alphaherpesvirus 1 [15] it was 2; with Human alphaherpesvirus 1 [17], 2; with Human alphaherpesvirus 2 [18], 3.15; with Human alphaherpesvirus 1 [19], 2. Besides, the FC is listed as above 4 in the test with Human alphaherpesvirus 2 [20], “>=2” in the test with Human alphaherpesvirus 2 [22] and 4 in the test with Human alphaherpesvirus 2 [23]. The outcome with Human alphaherpesvirus 1 [3], with Human alphaherpesvirus 1 [4], with Human alphaherpesvirus 1 [7], with Human alphaherpesvirus 1 [9] and in the test with Human alphaherpesvirus 1 [24] was Active. Moreover, the 99% effect concentration (IC99) stood at 18.3 µM with Human alphaherpesvirus 1 [6], 48.4 µM in the test with Human alphaherpesvirus 1 [14], 12.5 µM in the test on Human alphaherpesvirus 2 [16] and 48.2 µM in the test with Human alphaherpesvirus 1 [21].
